Laboratory results taken from ChEMBL document CHEMBL2074468, “Identification of multispecific organic anion transporter 2 expressed predominantly in the liver” (FEBS Lett, 1998).

Key:
[1] = molecular target: T1, Solute carrier family 22 member 7 (Rattus norvegicus, UniProt Q5RLM2); test: (§1) TP_TRANSPORTER: uptake in Xenopus laevis oocytes; format: functional, cell-based; conditions: oocyte
T1 sequence (Q5RLM2 whole entry): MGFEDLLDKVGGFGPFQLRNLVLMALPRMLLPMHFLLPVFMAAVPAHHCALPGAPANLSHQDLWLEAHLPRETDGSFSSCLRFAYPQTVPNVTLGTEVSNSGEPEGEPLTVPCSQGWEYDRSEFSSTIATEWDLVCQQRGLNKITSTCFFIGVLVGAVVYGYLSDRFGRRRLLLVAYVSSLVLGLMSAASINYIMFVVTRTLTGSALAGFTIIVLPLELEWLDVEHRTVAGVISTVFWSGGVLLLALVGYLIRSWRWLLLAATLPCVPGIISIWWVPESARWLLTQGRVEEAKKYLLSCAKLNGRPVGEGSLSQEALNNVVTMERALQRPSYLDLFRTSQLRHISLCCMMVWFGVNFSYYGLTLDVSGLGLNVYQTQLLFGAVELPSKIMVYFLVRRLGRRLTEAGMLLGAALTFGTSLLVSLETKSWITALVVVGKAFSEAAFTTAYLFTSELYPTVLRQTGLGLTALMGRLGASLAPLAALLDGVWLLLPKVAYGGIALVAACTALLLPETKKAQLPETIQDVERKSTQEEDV
Outline: (§2)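 Oocytes were injected with 10 ng capped L5 cRNA or left as controls, then held 2–3 days at 18°C. Radiolabeled substrates ([14C]α-ketoglutarate 7 μM, [3H]PGE2 6 nM, [3H]methotrexate 1 μM, [14C]acetylsalicylate 20 μM, [14C]PAH 20 μM) were taken up for 1 h in ND96, pH 7.4, at room temperature. Mean±S.E.M., n=5–8.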

[2] = molecular target: T1, Solute carrier family 22 member 7; test: TP_TRANSPORTER: inhibition of Salicylate uptake (salicylate: 1 uM, ICG: 1000 uM) in Xenopus laevis oocytes; format: functional, cell-based; conditions: oocyte
Outline: (§3)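 Rat liver NLT/OAT2 (L5) cRNA (10 ng capped) was injected into defolliculated oocytes, which were kept 2–3 days at 18°C in gentamicin Barth's, pH 7.4. Uptake of 1 μM [14C]salicylate was measured in ND96 (pH 7.4) at room temperature, with or without inhibitor (1 mM; BSP 250 μM). Results are % of L5-mediated uptake without inhibitor, mean±S.E.M., n=5–8 oocytes.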

[3] = molecular target: T1, Solute carrier family 22 member 7; test: TP_TRANSPORTER: inhibition of Salicylate uptake (salicylate: 1 uM, Enalapril: 1000 uM) in Xenopus laevis oocytes; format: functional, cell-based; conditions: oocyte; outline: as §3
[4] = molecular target: T1, Solute carrier family 22 member 7; test: TP_TRANSPORTER: inhibition of Salicylate uptake (salicylate: 1 uM, Cefoperazone: 1000 uM) in Xenopus laevis oocytes; format: functional, cell-based; conditions: oocyte; outline: as §3
[5] = molecular target: T1, Solute carrier family 22 member 7; test: TP_TRANSPORTER: inhibition of Salicylate uptake (salicylate: 1 uM, BSP: 250 uM) in Xenopus laevis oocytes; format: functional, cell-based; conditions: oocyte; outline: as §3
[6] = molecular target: T1, Solute carrier family 22 member 7; test: TP_TRANSPORTER: inhibition of Salicylate uptake (salicylate: 1 uM, Rifampicin: 1000 uM) in Xenopus laevis oocytes; format: functional, cell-based; conditions: oocyte; outline: as §3
[7] = substrate: O=C(O)c1ccccc1O; test: cells, lysate or membranes named
[8] = substrate: O=C(O)CCC(=O)C(=O)O; test: as §1; format: functional, cell-based, Oocyte; outline: as §2

CCCCC[C@H](O)/C=C/[C@H]1[C@H](O)CC(=O)[C@@H]1C/C=C\CCCC(=O)O [DINOPROSTONE]
Activity [1]: substrate [+]

Nc1ccc(C(=O)NCC(=O)O)cc1 [AMINOHIPPURIC ACID]
Activity [1]: substrate [+]

CC[N+](CC)(CC)CC [TETRYLAMMONIUM]
Activity [1]: is not a substrate [-]

CC1(C)C(/C=C/C=C/C=C/C=C2/N(CCCCS(=O)(=O)[O-])c3ccc4ccccc4c3C2(C)C)=[N+](CCCCS(=O)(=O)[O-])c2ccc3ccccc3c21.[Na+] [INDOCYANINE GREEN]
Activity [2]: inhibitor [(at a rough estimate) 10 % of control]

CCOC(=O)[C@H](CCc1ccccc1)N[C@@H](C)C(=O)N1CCC[C@H]1C(=O)O
Activity [3]: inhibitor [(at a rough estimate) 80 % of control]

CC(=O)Oc1ccccc1C(=O)O [ASPIRIN]
Activity [1]: substrate [+]

CCN1CCN(C(=O)N[C@@H](C(=O)N[C@@H]2C(=O)N3C(C(=O)O)=C(CSc4nnnn4C)CS[C@H]23)c2ccc(O)cc2)C(=O)C1=O [CEFOPERAZONE]
Activity [4]: inhibitor [(at a rough estimate) 15 % of control]

CN(Cc1cnc2nc(N)nc(N)c2n1)c1ccc(C(=O)N[C@@H](CCC(=O)O)C(=O)O)cc1 [METHOTREXATE]
Activity [1]: substrate [+]

O=C1OC(c2ccc(O)c(S(=O)(=O)[O-])c2)(c2ccc(O)c(S(=O)(=O)[O-])c2)c2c(Br)c(Br)c(Br)c(Br)c21.[Na+].[Na+] [SULFOBROMOPHTHALEIN SODIUM]
Activity [5]: inhibitor [(at a rough estimate) <5 % of control]

CO[C@H]1/C=C/O[C@@]2(C)Oc3c(C)c(O)c4c(O)c(c(/C=N/N5CCN(C)CC5)c(O)c4c3C2=O)NC(=O)/C(C)=C\C=C\[C@H](C)[C@H](O)[C@@H](C)[C@@H](O)[C@@H](C)[C@H](OC(C)=O)[C@@H]1C [RIFAMPIN]
Activity [6]: inhibitor [(at a rough estimate) 15 % of control]

B1: Solute carrier family 22 member 7 (Rattus norvegicus) (protein)
chain: T1 sequence (Q5RLM2 whole entry)
Km [7]: 88.8 µM
Km [8]: 17.8 µM
